Broadly, the IC50 is the concentration at which inhibition is half-maximal.

Each structure is given as a SMILES string. Active and inactive are the calls of the source.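 Rule for the calls: active = any inhibition of the KCNQ1 potassium channel at some tested dose, with a fitted dose response curve; inactive = no inhibition at any dose or no curve fitted.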

The target of the assay is Potassium voltage-gated channel subfamily KQT member 1 (Homo sapiens) (UniProt P51787). The assay is described as follows: KCNQ1 channel current inhibition, SAR follow-up, selectivity assay for KCNQ2 inhibitor project, automated patch clamp, KCNQ1-CHO cells (AID 588425). The settings on record: for current change, negative = inhibition: at 30 µM (top of the series). Summed up: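 Assay system: KCNQ1-expressing CHO cells; Medium: NaCl/HEPES external, KCl/K-gluconate internal solutions; Probe or stimulus: voltage stimulus from -70 mV holding, stepped to +40 mV; Timing: 2,000 ms depolarization per sweep; Signal: automated patch clamp, amphotericin B-perforated recording of potassium current; Read-out: percent current change relative to pre-compound current.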
Sequence of Potassium voltage-gated channel subfamily KQT member 1 (Homo sapiens) (P51787 whole entry, looked up): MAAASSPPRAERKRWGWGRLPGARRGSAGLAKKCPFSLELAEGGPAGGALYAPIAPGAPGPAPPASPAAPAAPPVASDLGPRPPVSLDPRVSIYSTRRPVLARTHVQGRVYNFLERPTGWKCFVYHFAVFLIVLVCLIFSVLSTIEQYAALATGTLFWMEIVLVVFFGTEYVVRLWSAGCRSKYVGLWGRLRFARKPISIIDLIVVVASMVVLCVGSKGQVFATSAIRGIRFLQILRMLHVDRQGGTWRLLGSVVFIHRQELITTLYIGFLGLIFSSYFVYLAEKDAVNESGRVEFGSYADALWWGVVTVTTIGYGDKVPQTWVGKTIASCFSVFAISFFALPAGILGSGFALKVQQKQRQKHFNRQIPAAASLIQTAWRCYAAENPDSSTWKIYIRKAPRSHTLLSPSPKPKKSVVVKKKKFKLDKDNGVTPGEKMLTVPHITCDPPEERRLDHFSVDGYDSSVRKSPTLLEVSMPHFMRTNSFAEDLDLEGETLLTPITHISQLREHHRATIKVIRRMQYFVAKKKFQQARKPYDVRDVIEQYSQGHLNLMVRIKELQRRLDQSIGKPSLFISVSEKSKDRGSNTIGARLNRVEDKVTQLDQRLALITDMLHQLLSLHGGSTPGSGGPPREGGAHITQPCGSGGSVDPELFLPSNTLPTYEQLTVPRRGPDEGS
Background: The patch-clamp technique gives a direct electrical read-out from membranes.

Take `CC[C@@H](C(=O)Nc1ccccc1N1CCCC1)c1ccccc1`: the half-maximal inhibitory concentration (IC50) was 8.67 µM.

Consider `C[C@H](C(=O)Nc1ccccc1N1CCCC1)c1ccccc1`, for which the “current change, negative = inhibition” value was “inactive”.

Turning to `CCC(C(=O)Nc1ccccc1N1CCCC1)c1ccccc1F` (stereo unspecified), the “current change, negative = inhibition” value was “inactive”.

Turning to `CCC(C(=O)Nc1ccccc1N1CCCC1)c1cccc(OC)c1` (stereo unspecified), the IC50 is 22.1 µM.

Turning to `CC[C@H](C(=O)Nc1ccc(N2CCCC2)cc1)c1ccccc1`, the “current change, negative = inhibition” value is “inactive”.

In the case of `O=C(Nc1ccccc1N1CCCC1)C1CCc2ccccc21` (stereo unspecified), the IC50 was 12.1 µM.

Consider `CC[C@@H](C(=O)Nc1ccc(N2CCCC2)cc1)c1ccccc1`, for which the IC50 is 14.9 µM.

Consider `CC(C(=O)Nc1ccccc1N1CCCC1)c1ccccc1` (stereo unspecified), for which the concentration for half-maximal inhibition (IC50) is 29 µM.

Regarding `CCC(C(=O)Nc1ccccc1N1CCCC1)c1cccc(C)c1` (stereo unspecified), the “current change, negative = inhibition” value was “inactive”.

For the compound `CCC(C(=O)Nc1ccccc1N1CCCC1)c1cccc(C(F)(F)F)c1` (stereo unspecified), the “current change, negative = inhibition” value was “inactive”.

On to `CCC(C(=O)Nc1ccc(N2CCCC2)cc1)c1ccccc1` (stereo unspecified), for which the concentration for half-maximal inhibition (IC50) was 29 µM.

`CCC(C(=O)Nc1ccccc1N1CCCC1)c1ccc(F)c(F)c1` (stereo unspecified): the 50% inhibitory concentration (IC50) is 2.58 µM.

For the compound `CCC(C(=O)Nc1ccccc1N1CCCC1)c1ccc(Cl)cc1` (stereo unspecified), the “current change, negative = inhibition” value is “inactive”.

Consider `CCC(C(=O)Nc1ccccc1-n1cccc1)c1ccccc1` (stereo unspecified), for which the 50% inhibitory concentration (IC50) was 13.7 µM.

On to `CCC(C(=O)Nc1ccccc1N1CCCC1)c1cccc(F)c1` (stereo unspecified), for which the IC50 was 17.7 µM.

As for `CCC(C(=O)Nc1ccccc1N1CCCC1)c1ccccc1` (stereo unspecified), the IC50 is 19.5 µM.

As for `CCC(C(=O)Nc1ccccc1N1CCCC1)c1ccc(F)cc1` (stereo unspecified), the half-inhibitory concentration (IC50) is 6.8 µM.

In the case of `CC[C@H](C(=O)Nc1ccccc1N1CCCC1)c1ccccc1`, the IC50 is 2.92 µM.

Regarding `CCC(C(=O)Nc1ccccc1N1CCCC1)c1ccc(Cl)c(Cl)c1` (stereo unspecified), the half-maximal inhibitory concentration (IC50) was 9.96 µM.

For the compound `CCC(C(=O)Nc1ccccc1N1CCCC1)c1cccc(Cl)c1` (stereo unspecified), the half-inhibitory concentration (IC50) is 11.2 µM.

As for `CCC(C(=O)Nc1ccccc1-c1ccccc1)c1ccccc1` (stereo unspecified), the “current change, negative = inhibition” value was “inactive”.

(Values after PubChem BioAssay AID588425 (Johns Hopkins Ion Channel Center, 2011).)
